Calls of active or inactive are those of the source. No cut-off for these calls is given here.
What was measured:
[1] = target: T1, Phospholipase A and acyltransferase 5 (Homo sapiens) (UniProt Q96KN8); experiment: Inhibition of full-length C-terminal FLAG-tagged human PLAAT5 expressed in human U2OS cells assessed as reduction in absolute N-stearoylethanolamine level at 10 uM incubated for 4 hrs by LC-MS/MS analysis; assay type: cell-based
T1 sequence (whole entry): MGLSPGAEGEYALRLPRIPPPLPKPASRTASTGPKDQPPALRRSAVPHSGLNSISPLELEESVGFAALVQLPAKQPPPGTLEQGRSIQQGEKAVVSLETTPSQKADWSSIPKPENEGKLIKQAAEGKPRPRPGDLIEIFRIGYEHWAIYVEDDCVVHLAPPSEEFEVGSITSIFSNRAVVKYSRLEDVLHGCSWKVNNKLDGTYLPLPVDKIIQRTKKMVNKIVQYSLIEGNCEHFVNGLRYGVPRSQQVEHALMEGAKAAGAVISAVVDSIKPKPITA
Procedure, shortened: (§1)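 U2OS cells transfected with PLAAT2, PLAAT5 or empty vector (PEI, 1:5 plasmid/PEI). At 24 h, switched to serum-free medium with 10 μM compound (0.1% DMSO) or DMSO for 4 h at 37 °C. Pellets extracted with MTBE against deuterated internal standards. NAEs, 2-AG and free fatty acids quantified by LC–MS/MS, normalized to live cell count. Four biological replicates; one-way ANOVA.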

[2] = target: T2, Phospholipase A and acyltransferase 3 (Homo sapiens, UniProt P53816); experiment: Inhibition of full-length C-terminal FLAG-tagged human PLAAT3 expressed in HEK293T cell lysate preincubated for 30 mins followed by MB064 addition and measured after 20 mins by SDS-PAGE based ABPP analysis; assay type: cell-free, HEK-293T
T2 sequence (P53816 whole entry): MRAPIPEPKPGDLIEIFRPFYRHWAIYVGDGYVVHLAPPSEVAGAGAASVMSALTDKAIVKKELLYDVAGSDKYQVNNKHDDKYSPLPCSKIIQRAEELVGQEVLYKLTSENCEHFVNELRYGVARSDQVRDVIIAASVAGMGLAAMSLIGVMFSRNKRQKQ
Procedure, shortened: (§2)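 Dose–response competitive ABPP on cytosol only, from HEK293T overexpressing FLAG-tagged PLAAT. Inhibitor 30 min rt, then MB064 20 min rt. PLAAT2 0.25 μg/μL with 250 nM probe; PLAAT3 0.5 μg/μL with 250 nM; PLAAT4 and PLAAT5 1 μg/μL with 500 nM. Fluorescence normalized to Coomassie. IC50 from curves, reported as pIC50 ± SEM, n = 3.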

[3] = target: T3, Phospholipase A and acyltransferase 2 (Homo sapiens) (UniProt Q9NWW9); experiment: Inhibition of full-length C-terminal FLAG-tagged human PLAAT2 expressed in human U2OS cells assessed as reduction in absolute N-docosahexaenoylethanolamine level at 10 uM incubated for 4 hrs by LC-MS/MS analysis; assay type: cell-based; procedure, shortened: as §1
T3 sequence (whole entry): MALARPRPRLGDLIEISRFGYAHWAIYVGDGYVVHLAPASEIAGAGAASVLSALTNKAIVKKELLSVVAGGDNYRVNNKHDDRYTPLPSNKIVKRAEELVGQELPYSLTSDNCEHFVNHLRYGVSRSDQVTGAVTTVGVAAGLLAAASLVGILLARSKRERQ

U2OS [4] = experiment: Inhibition of serine hydrolase in human U2OS cytosolic fraction at 10 uM preincubated for 30 mins followed by MB064 addition and measured after 15 mins by SDS-PAGE based competitive ABPP analysis
Procedure, shortened: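 U2OS cytosol or membrane lysate at 2.5 μg/μL, pretreated with inhibitor or DMSO vehicle for 30 min at rt. Probe then added for 15 min at rt: MB064 at 2 μM or FP-TAMRA at 500 nM. Samples denatured in Laemmli buffer and resolved by SDS-PAGE. In-gel fluorescence scanned at Cy3/Cy5 settings and normalized to Coomassie staining.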

[5] = target: T4, Phospholipase A and acyltransferase 4 (Homo sapiens, UniProt Q9UL19); experiment: Inhibition of full-length C-terminal FLAG-tagged human PLAAT4 expressed in HEK293T cell lysate preincubated for 30 mins followed by MB064 addition and measured after 20 mins by SDS-PAGE based ABPP analysis; assay type: cell-free, HEK-293T; procedure, shortened: as §2
T4 sequence (Q9UL19 whole entry): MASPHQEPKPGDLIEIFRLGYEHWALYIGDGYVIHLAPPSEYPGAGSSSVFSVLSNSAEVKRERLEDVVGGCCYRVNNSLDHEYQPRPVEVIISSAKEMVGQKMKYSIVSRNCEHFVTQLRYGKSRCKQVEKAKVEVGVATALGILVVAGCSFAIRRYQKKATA

[6] = target: T1, Phospholipase A and acyltransferase 5 (Homo sapiens); experiment: Inhibition of full-length C-terminal FLAG-tagged human PLAAT5 expressed in human U2OS cells assessed as reduction in 2-AG level at 10 uM incubated for 4 hrs by LC-MS/MS analysis; assay type: cell-based; procedure, shortened: as §1
U2OS [7] = experiment: Downregulation of N-palmitoylethanolamine level in human U2OS cells at 10 uM after 4 hrs by LC-MS/MS analysis; assay type: functional, cell-based; procedure, shortened: as §1
[8] = target: T1, Phospholipase A and acyltransferase 5 (Homo sapiens); experiment: Inhibition of full-length C-terminal FLAG-tagged human PLAAT5 expressed in human U2OS cells assessed as reduction in absolute N-palmitoylethanolamine level at 10 uM incubated for 4 hrs by LC-MS/MS analysis; assay type: cell-based; procedure, shortened: as §1
U2OS [9] = experiment: Downregulation of N-oleoylethanolamine level in human U2OS cells at 10 uM after 4 hrs by LC-MS/MS analysis; assay type: functional, cell-based; procedure, shortened: as §1
[10] = target: Cytosolic phospholipase A2 beta (Homo sapiens) (UniProt P0C869); experiment: Inhibition of human PLA2G4B expressed in HEK293T cell lysates at 10 uM preincubated for 30 mins followed by FP-TAMRA addition and measured after 20 mins by SDS-PAGE based competitive ABPP analysis; assay type: cell-free; conditions: HEK-293T
Procedure, shortened: (§3)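 hPLA2G4B, C or D-overexpressing membrane lysate (1 μg/μL) preincubated with inhibitor for 30 min at rt. FP-TAMRA 500 nM added for 20 min at rt. In-gel fluorescence after SDS-PAGE, normalized to Coomassie.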

[11] = target: T1, Phospholipase A and acyltransferase 5 (Homo sapiens); experiment: Inhibition of full-length C-terminal FLAG-tagged human PLAAT5 expressed in human U2OS cells assessed as reduction in N-docosahexaenoylethanolamine level at 10 uM incubated for 4 hrs by LC-MS/MS analysis; assay type: cell-based; procedure, shortened: as §1
[12] = target: T3, Phospholipase A and acyltransferase 2 (Homo sapiens); experiment: Inhibition of full-length C-terminal FLAG-tagged human PLAAT2 expressed in human U2OS cells assessed as reduction in anandamide level at 10 uM incubated for 4 hrs by LC-MS/MS analysis relative to control; assay type: cell-based; procedure, shortened: as §1
[13] = target: Cytosolic phospholipase A2 gamma (Homo sapiens) (UniProt Q9UP65); experiment: Inhibition of human PLA2G4C expressed in HEK293T cell lysates at 10 uM preincubated for 30 mins followed by FP-TAMRA addition and measured after 20 mins by SDS-PAGE based competitive ABPP analysis; assay type: cell-free; conditions: HEK-293T; procedure, shortened: as §3
[14] = target: T3, Phospholipase A and acyltransferase 2 (Homo sapiens); experiment: Inhibition of full-length C-terminal FLAG-tagged human PLAAT2 expressed in human U2OS cells assessed as reduction in absolute N-eicosapentaenoylethanolamine level at 10 uM incubated for 4 hrs by LC-MS/MS analysis; assay type: cell-based; procedure, shortened: as §1
U2OS [15] = experiment: Downregulation of N-eicosapentaenoylethanolamine level in human U2OS cells at 10 uM after 4 hrs by LC-MS/MS analysis; assay type: functional, cell-based; procedure, shortened: as §1
U2OS [16] = experiment: Downregulation of N-stearoylethanolamine level in human U2OS cells at 10 uM after 4 hrs by LC-MS/MS analysis; assay type: functional, cell-based; procedure, shortened: as §1
U2OS [17] = experiment: Downregulation of N-docosahexaenoylethanolamine level in human U2OS cells at 10 uM after 4 hrs by LC-MS/MS analysis; assay type: functional, cell-based; procedure, shortened: as §1

Chain of Cytosolic phospholipase A2 beta (Homo sapiens) (P0C869 whole entry): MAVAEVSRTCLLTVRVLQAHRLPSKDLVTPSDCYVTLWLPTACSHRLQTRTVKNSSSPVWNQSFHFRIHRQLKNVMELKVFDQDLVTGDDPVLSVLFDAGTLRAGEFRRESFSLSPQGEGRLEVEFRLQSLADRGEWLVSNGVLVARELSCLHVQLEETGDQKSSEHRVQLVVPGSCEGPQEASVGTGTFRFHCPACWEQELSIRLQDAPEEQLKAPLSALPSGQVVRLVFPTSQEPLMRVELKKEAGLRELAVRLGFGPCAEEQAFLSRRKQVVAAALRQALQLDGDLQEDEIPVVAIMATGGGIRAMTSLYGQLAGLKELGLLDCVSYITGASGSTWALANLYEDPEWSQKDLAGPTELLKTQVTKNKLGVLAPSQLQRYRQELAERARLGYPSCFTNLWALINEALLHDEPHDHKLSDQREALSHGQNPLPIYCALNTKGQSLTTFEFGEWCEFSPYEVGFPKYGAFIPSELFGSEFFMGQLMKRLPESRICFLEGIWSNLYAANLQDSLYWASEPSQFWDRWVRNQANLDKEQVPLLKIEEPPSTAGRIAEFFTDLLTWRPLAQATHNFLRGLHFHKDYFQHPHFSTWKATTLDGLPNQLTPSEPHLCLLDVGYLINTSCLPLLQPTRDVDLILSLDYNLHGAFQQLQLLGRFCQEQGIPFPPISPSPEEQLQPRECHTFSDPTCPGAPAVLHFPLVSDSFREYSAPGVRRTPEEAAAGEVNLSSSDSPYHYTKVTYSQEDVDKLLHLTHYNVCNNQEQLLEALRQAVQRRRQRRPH
Chain of Cytosolic phospholipase A2 gamma (Homo sapiens) (Q9UP65 whole entry): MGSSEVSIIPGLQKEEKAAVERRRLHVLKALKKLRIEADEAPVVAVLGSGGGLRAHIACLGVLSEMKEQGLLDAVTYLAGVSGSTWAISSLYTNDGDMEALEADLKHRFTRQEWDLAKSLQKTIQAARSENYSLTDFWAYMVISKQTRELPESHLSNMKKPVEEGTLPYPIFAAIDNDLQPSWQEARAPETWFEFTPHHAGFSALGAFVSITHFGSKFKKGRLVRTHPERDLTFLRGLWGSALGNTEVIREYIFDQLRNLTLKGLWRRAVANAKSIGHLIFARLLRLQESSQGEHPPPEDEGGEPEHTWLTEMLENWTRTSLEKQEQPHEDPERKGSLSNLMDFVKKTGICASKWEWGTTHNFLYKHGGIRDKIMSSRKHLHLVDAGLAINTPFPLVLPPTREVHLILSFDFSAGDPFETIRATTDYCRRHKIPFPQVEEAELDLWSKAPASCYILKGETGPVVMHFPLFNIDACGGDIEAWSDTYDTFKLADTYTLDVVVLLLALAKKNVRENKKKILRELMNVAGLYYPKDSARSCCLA

- inhibition [1]: Active
- IC50 [2]: 0.251 µM
- inhibition [3]: Active
- inhibition (U2OS [4]): inactive
- IC50 [5]: 0.0501 µM
- inhibition [6]: inactive
- inhibition [8]: Active
- inhibition [10]: inactive
- inhibition [11]: inactive
- fold change (FC) [12]: 2
- inhibition [13]: inactive
- inhibition [14]: Active
SMILES: O=C(CCCc1ccccc1)C(=O)NCCc1ccc(Oc2ccccc2)cc1
- inhibition (U2OS [7]): inactive
- inhibition (U2OS [9]): inactive
- inhibition (U2OS [15]): inactive
- inhibition (U2OS [16]): inactive
- inhibition (U2OS [17]): inactive
